Results taken from ChEMBL document CHEMBL5058577, “EUbOPEN Chemogenomics Library 2 (Multiplex)” (2022).

Tested on: HEK-293T
Assay: Multiplex assay against HEK293T
Format: toxicity, cell-based
Details: human
Procedure, shortened: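 Per cents of healthy-nucleus cells form the tubulin, mitochondrial-mass and membrane-permeability phenotype values. Live cells were stained at seeding with Hoechst33342, BioTracker Green Microtubule Cytoskeleton Dye, MitoTracker Red and Annexin V Alexa Fluor 680. After compound addition they were imaged on a CQ1 microscope at 37°C and 5% CO2, and CellPathfinder machine-learning gating split them into Hoechst high-intensity objects or normal cells, normal cells into healthy, pyknosed or fragmented nuclei, and pyknosed cells into mitotic or apoptotic.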

[1] = 12 h, 1 µM, compound concentration 1 uM, replicate 1
[2] = 12 h, 1 µM, compound concentration 1 uM, replicate 2
[3] = 12 h, 10 µM, compound concentration 10 uM, replicate 1
[4] = 12 h, 10 µM, compound concentration 10 uM, replicate 2
[5] = 24 h, 1 µM, compound concentration 1 uM, replicate 1
[6] = 24 h, 1 µM, compound concentration 1 uM, replicate 2
[7] = 24 h, 10 µM, compound concentration 10 uM, replicate 1
[8] = 24 h, 10 µM, compound concentration 10 uM, replicate 2
[9] = 48 h, 1 µM, compound concentration 1 uM, replicate 1
[10] = 48 h, 1 µM, compound concentration 1 uM, replicate 2
[11] = 48 h, 10 µM, compound concentration 10 uM, replicate 1
[12] = 48 h, 10 µM, compound concentration 10 uM, replicate 2

`C[C@H](NC(=O)CNC(=O)c1cccc(Cl)c1)c1ccccc1` was tested, and the “Population Apoptotic (%)” value [1] was 33%, the “Population Fragmented Nuclei (%)” value [1] was 5% and the “Population Healthy Nuclei (%)” value [1] was 79%. The “Population Hoechst High Intensity Objects (%)” value [1] was 8%, the “Population Membrane Permeable-Phenotype (%)” value [1] was 0% and the “Population Mitochondria Different-Phenotype (%)” value [1] was 39%. The “Population Mitotic Cells (%)” value [1] was 66%, the “Population Normal (%)” value [1] was 91% and the “Population Pyknosed Nuclei (%)” value [1] was 15%. The “Population Tubulin-Different-Phenotype (%)” value [1] was 29%, the “Total Cell Count” value [1] was 449 and the “Population Apoptotic (%)” value [2] was 48%. The “Population Fragmented Nuclei (%)” value [2] was 6%, the “Population Healthy Nuclei (%)” value [2] was 84% and the “Population Hoechst High Intensity Objects (%)” value [2] was 4%. The “Population Mitochondria Different-Phenotype (%)” value [2] was 52%, the “Population Mitotic Cells (%)” value [2] was 51% and the “Population Normal (%)” value [2] was 95%. The “Population Pyknosed Nuclei (%)” value [2] was 9%, the “Population Tubulin-Different-Phenotype (%)” value [2] was 17% and the “Total Cell Count” value [2] was 384. For the same compound, the “Population Apoptotic (%)” value [3] was 41%, the “Population Fragmented Nuclei (%)” value [3] was 6% and the “Population Healthy Nuclei (%)” value [3] was 76%. The “Population Hoechst High Intensity Objects (%)” value [3] was 7%, the “Population Membrane Permeable-Phenotype (%)” value [3] was 0% and the “Population Mitochondria Different-Phenotype (%)” value [3] was 54%. For the same compound, the “Population Mitotic Cells (%)” value [3] was 58%, the “Population Normal (%)” value [3] was 92% and the “Population Pyknosed Nuclei (%)” value [3] was 17%. The “Population Tubulin-Different-Phenotype (%)” value [3] was 39%, the “Total Cell Count” value [3] was 362 and the “Population Apoptotic (%)” value [4] was 58%. For the same compound, the “Population Fragmented Nuclei (%)” value [4] was 7%, the “Population Healthy Nuclei (%)” value [4] was 77% and the “Population Hoechst High Intensity Objects (%)” value [4] was 13%. The “Population Mitochondria Different-Phenotype (%)” value [4] was 61%, the “Population Mitotic Cells (%)” value [4] was 41% and the “Population Normal (%)” value [4] was 86%. For the same compound, the “Population Pyknosed Nuclei (%)” value [4] was 15%, the “Population Tubulin-Different-Phenotype (%)” value [4] was 33% and the “Total Cell Count” value [4] was 272. For the same compound, the “Population Apoptotic (%)” value [5] was 23%, the “Population Fragmented Nuclei (%)” value [5] was 9% and the “Population Healthy Nuclei (%)” value [5] was 80%. The “Population Hoechst High Intensity Objects (%)” value [5] was 4%, the “Population Membrane Permeable-Phenotype (%)” value [5] was 1% and the “Population Mitochondria Different-Phenotype (%)” value [5] was 25%. For the same compound, the “Population Mitotic Cells (%)” value [5] was 76%, the “Population Normal (%)” value [5] was 95% and the “Population Pyknosed Nuclei (%)” value [5] was 10%. The “Population Tubulin-Different-Phenotype (%)” value [5] was 15%, the “Total Cell Count” value [5] was 646 and the “Population Apoptotic (%)” value [6] was 45%. The “Population Fragmented Nuclei (%)” value [6] was 7%, the “Population Healthy Nuclei (%)” value [6] was 84% and the “Population Hoechst High Intensity Objects (%)” value [6] was 2%. The “Population Membrane Permeable-Phenotype (%)” value [6] was 0%, the “Population Mitochondria Different-Phenotype (%)” value [6] was 32% and the “Population Mitotic Cells (%)” value [6] was 54%. For the same compound, the “Population Normal (%)” value [6] was 97%, the “Population Pyknosed Nuclei (%)” value [6] was 7% and the “Population Tubulin-Different-Phenotype (%)” value [6] was 9%. The “Total Cell Count” value [6] was 476, the “Population Apoptotic (%)” value [7] was 43% and the “Population Fragmented Nuclei (%)” value [7] was 9%. The “Population Healthy Nuclei (%)” value [7] was 77%, the “Population Hoechst High Intensity Objects (%)” value [7] was 4% and the “Population Membrane Permeable-Phenotype (%)” value [7] was 0%. The “Population Mitochondria Different-Phenotype (%)” value [7] was 39%, the “Population Mitotic Cells (%)” value [7] was 56% and the “Population Normal (%)” value [7] was 95%. The “Population Pyknosed Nuclei (%)” value [7] was 12%, the “Population Tubulin-Different-Phenotype (%)” value [7] was 25% and the “Total Cell Count” value [7] was 505. For the same compound, the “Population Apoptotic (%)” value [8] was 58%, the “Population Fragmented Nuclei (%)” value [8] was 10% and the “Population Healthy Nuclei (%)” value [8] was 78%. For the same compound, the “Population Hoechst High Intensity Objects (%)” value [8] was 9%, the “Population Mitochondria Different-Phenotype (%)” value [8] was 49% and the “Population Mitotic Cells (%)” value [8] was 41%. For the same compound, the “Population Normal (%)” value [8] was 90%, the “Population Pyknosed Nuclei (%)” value [8] was 11% and the “Population Tubulin-Different-Phenotype (%)” value [8] was 19%. The “Total Cell Count” value [8] was 303, the “Population Apoptotic (%)” value [9] was 19% and the “Population Fragmented Nuclei (%)” value [9] was 13%. For the same compound, the “Population Healthy Nuclei (%)” value [9] was 80%, the “Population Hoechst High Intensity Objects (%)” value [9] was 3% and the “Population Membrane Permeable-Phenotype (%)” value [9] was 0%. For the same compound, the “Population Mitochondria Different-Phenotype (%)” value [9] was 15%, the “Population Mitotic Cells (%)” value [9] was 80% and the “Population Normal (%)” value [9] was 96%. For the same compound, the “Population Pyknosed Nuclei (%)” value [9] was 5%, the “Population Tubulin-Different-Phenotype (%)” value [9] was 12% and the “Total Cell Count” value [9] was 984. The “Population Apoptotic (%)” value [10] was 30%, the “Population Healthy Nuclei (%)” value [10] was 81% and the “Population Hoechst High Intensity Objects (%)” value [10] was 2%. For the same compound, the “Population Membrane Permeable-Phenotype (%)” value [10] was 2%, the “Population Mitochondria Different-Phenotype (%)” value [10] was 16% and the “Population Mitotic Cells (%)” value [10] was 70%. The “Population Normal (%)” value [10] was 97%, the “Population Tubulin-Different-Phenotype (%)” value [10] was 6% and the “Total Cell Count” value [10] was 606. For the same compound, the “Population Apoptotic (%)” value [11] was 44%, the “Population Fragmented Nuclei (%)” value [11] was 15% and the “Population Healthy Nuclei (%)” value [11] was 77%. For the same compound, the “Population Hoechst High Intensity Objects (%)” value [11] was 1%, the “Population Membrane Permeable-Phenotype (%)” value [11] was 0% and the “Population Mitochondria Different-Phenotype (%)” value [11] was 26%. For the same compound, the “Population Mitotic Cells (%)” value [11] was 55%, the “Population Normal (%)” value [11] was 98% and the “Population Pyknosed Nuclei (%)” value [11] was 7%. For the same compound, the “Population Tubulin-Different-Phenotype (%)” value [11] was 18%, the “Total Cell Count” value [11] was 735 and the “Population Apoptotic (%)” value [12] was 35%. For the same compound, the “Population Fragmented Nuclei (%)” value [12] was 19%, the “Population Healthy Nuclei (%)” value [12] was 72% and the “Population Hoechst High Intensity Objects (%)” value [12] was 2%. For the same compound, the “Population Mitochondria Different-Phenotype (%)” value [12] was 28%, the “Population Mitotic Cells (%)” value [12] was 64% and the “Population Normal (%)” value [12] was 97%. For the same compound, the “Population Tubulin-Different-Phenotype (%)” value [12] was 16% and the “Total Cell Count” value [12] was 462.
